Assay results published in ChEMBL document CHEMBL1138203, “Structure-activity relationship analysis of the selective inhibition of transglutaminase 2 by dihydroisoxazoles” (J Med Chem, 2006).

Target: T1, Protein-glutamine gamma-glutamyltransferase (Homo sapiens, UniProt P21980)
T1 sequence (P21980 whole entry): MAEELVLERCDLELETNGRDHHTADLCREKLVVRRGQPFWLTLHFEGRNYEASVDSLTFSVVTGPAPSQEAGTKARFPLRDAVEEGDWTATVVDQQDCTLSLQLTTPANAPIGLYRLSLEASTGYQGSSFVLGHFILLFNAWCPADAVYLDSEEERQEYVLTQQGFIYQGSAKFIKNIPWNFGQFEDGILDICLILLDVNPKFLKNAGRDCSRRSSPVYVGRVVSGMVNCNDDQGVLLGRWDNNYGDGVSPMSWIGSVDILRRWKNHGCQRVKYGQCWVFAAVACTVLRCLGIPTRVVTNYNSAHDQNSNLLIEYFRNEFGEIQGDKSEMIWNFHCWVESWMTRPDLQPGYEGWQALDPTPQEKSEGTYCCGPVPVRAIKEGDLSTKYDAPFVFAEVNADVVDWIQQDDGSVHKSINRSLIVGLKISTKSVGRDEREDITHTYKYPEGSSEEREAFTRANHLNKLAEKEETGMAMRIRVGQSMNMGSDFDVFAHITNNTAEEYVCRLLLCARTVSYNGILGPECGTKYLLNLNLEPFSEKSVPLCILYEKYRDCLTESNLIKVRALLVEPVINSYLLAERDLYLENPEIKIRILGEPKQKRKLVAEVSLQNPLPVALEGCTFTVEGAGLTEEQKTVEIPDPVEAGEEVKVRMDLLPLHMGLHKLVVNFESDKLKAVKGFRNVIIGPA
Assay: Inhibition of human recombinant TG2 expressed in Escherichia coli
Method in brief: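 Enzyme purified to >90%. Inhibitor at 0.001–0.3 mM. Reaction started by adding TG2; NADH loss read at 340 nm. KI and kinh came from fitting progress curves to irreversible-inhibition equations.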

SMILES | Ki [µM]
COc1ccc2[nH]cc(CC(NC(=O)OCc3cnc4ccccc4c3)C(=O)NCC3CC(Br)=NO3)c2c1 (centres undefined) | 51
O=C(N[C@@H](Cc1ccc(O)cc1)C(=O)NCC1CC(Br)=NO1)OCc1cnc2ccccc2c1 (some centres undefined) | 41
O=C(NC(Cc1c[nH]c2ccc(F)cc12)C(=O)NCC1CC(Br)=NO1)OCc1ccccc1 (centres undefined) | 19
O=C(N[C@@H](Cc1c[nH]c2ccc(F)cc12)C(=O)NC[C@@H]1CC(Br)=NO1)OCc1cnc2ccccc2c1 | 1.3
O=C(NC[C@@H]1CC(Br)=NO1)[C@@H]1CCCN1C(=O)OCc1cnc2ccccc2c1 | 11
O=C(NC(Cc1c[nH]c2cc(F)ccc12)C(=O)NCC1CC(Br)=NO1)OCc1ccccc1 (centres undefined) | 18
O=C(N[C@@H](Cc1ccc(O)cc1)C(=O)NC[C@@H]1CC(Br)=NO1)OCc1cnc2ccccc2c1 | 30
O=C(NC(Cc1c[nH]c2cccc(F)c12)C(=O)NCC1CC(Br)=NO1)OCc1ccccc1 (centres undefined) | 99
O=C(NC(Cc1c[nH]c2ccc(F)cc12)C(=O)NCC1CC(Br)=NO1)OCc1cnc2ccccc2c1 (centres undefined) | 18
O=C(N[C@@H](Cc1ccc(O)cc1)C(=O)NC[C@@H]1CC(Br)=NO1)OCc1ccccc1 | 68
O=C(N[C@@H](Cc1c[nH]c2ccc(F)cc12)C(=O)NCC1CC(Br)=NO1)OCc1cnc2ccccc2c1 (some centres undefined) | 4
O=C(NC(Cc1c[nH]c2ccc(O)cc12)C(=O)NCC1CC(Br)=NO1)OCc1cnc2ccccc2c1 (centres undefined) | 34
O=C(NCC1CC(Br)=NO1)C1Cc2ccccc2N1C(=O)OCc1ccccc1 (centres undefined) | 138
O=C(NC(Cc1c[nH]c2ncccc12)C(=O)NCC1CC(Br)=NO1)OCc1ccccc1 (centres undefined) | 22
